In ChEMBL document CHEMBL2176900, “Design and synthesis of a novel series of bicyclic heterocycles as potent γ-secretase modulators” (J Med Chem, 2012):

Legend:
Rattus norvegicus [1] = assay: Antialzheimer activity in Sprague-Dawley rat assessed as amyloid beta 37 level in brain at 10 mg/kg, po at 7 hrs by ELISA relative to control; type: functional
In short: (§1)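 Male Sprague-Dawley rats (180-220 g), fasted overnight, were given 10 mg/kg by gastric intubation as a 5 mg/mL suspension in 0.5% methocellulose. At 2, 4, 7 and 25 h, 50 μL CSF was taken from the cisterna magna under isoflurane, then brain was collected. Aβ37/38/40/42 were measured by MesoScale Discovery sandwich immunoassays. Results are mean % change versus T = 0 h, n = 5.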

[2] = molecular target: Voltage-gated inwardly rectifying potassium channel KCNH2 (Homo sapiens, UniProt Q12809); assay: Displacement of [3H]dofetilide to human ERG expressed in HEK293 cells; type: cell-based
Rattus norvegicus [3] = assay: Antialzheimer activity in Sprague-Dawley rat assessed as amyloid beta 40 level in CSF at 10 mg/kg, po at 2 hrs by ELISA relative to control; type: functional; in short: as §1
Mus musculus [4] = assay: Antialzheimer activity in po dosed CD1 mouse assessed as amyloid beta 42 level in brain at 4,8 and 24 hrs by ELISA; type: functional, organism-based
In short: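 Overnight-fasted male CD1 SPF mice got one oral dose (10 or 30 mg/kg) formulated in 20% Captisol in water. Right brain hemisphere was homogenized in 0.4% DEA/50 mM NaCl with protease inhibitors and spun at 221300g. Supernatant was neutralized with Tris-HCl pH 6.8. Aβ42 was measured by ELISA (C-terminal JRF/cAβ42/26 capture, fluorogenic peroxidase read ex 320/em 420 nm). Values are mean % change vs T = 0 h, n = 4.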

Canis familiaris [5] = assay: Antialzheimer activity in beagle dog assessed as amyloid beta 40 level in cerebrospinal fluid at 20 mg/kg, po at 8 hrs by ELISA relative to control
Mus musculus [6] = assay: Antialzheimer activity in CD1 mouse assessed as amyloid beta 42 level in brain at 30 mg/kg, po at 4 hrs by ELISA relative to control; type: functional
In short: (§2)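 Male CD1 SPF mice, fasted overnight, got a single oral dose of 10 or 30 mg/kg. At each time point the right brain hemisphere was homogenized in 0.4% DEA/50 mM NaCl with protease inhibitors and spun at 221300g for 50 min. The supernatant was neutralized with Tris-HCl pH 6.8. Aβ38 or Aβ42 was read by sandwich ELISA with a fluorogenic peroxidase substrate (ex 320/em 420 nm). Results are mean % change versus T = 0 h, n = 4.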

Mus musculus [7] = assay: Antialzheimer activity in CD1 mouse assessed as amyloid beta 38 level in brain at 10 mg/kg, po at 4 hrs by ELISA relative to control; type: functional; in short: as §2
Mus musculus [8] = assay: Antialzheimer activity in CD1 mouse assessed as amyloid beta 42 level in brain at 30 mg/kg, po at 24 hrs by ELISA relative to control; type: functional; in short: as §2
[9] = Plasma concentration in Sprague-Dawley rat at 10 mg/kg, po at 7 hrs by LC-MS/MS analysis; type: ADME, organism-based; design: dose 10 mg/kg, route oral
In short: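 Overnight-fasted male Sprague-Dawley rats (180–220 g) were given 10 mg/kg by gastric intubation of a 5 mg/mL suspension in 0.5% methocellulose. Blood was collected after decapitation at 2, 4, 7 and 25 h under isoflurane anaesthesia. Plasma compound was measured as in the mouse assay, n = 5.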

Canis familiaris [10] = assay: Antialzheimer activity in beagle dog assessed as amyloid beta 38 level in cerebrospinal fluid at 20 mg/kg, po at 8 hrs by ELISA relative to control
Rattus norvegicus [11] = assay: Antialzheimer activity in Sprague-Dawley rat assessed as amyloid beta 37 level in brain at 10 mg/kg, po at 2 hrs by ELISA relative to control; type: functional; in short: as §1
[12] = Lipophilicity, log P of the compound; type: physicochemical; conditions: octanol/water
Rattus norvegicus [13] = assay: Antialzheimer activity in Sprague-Dawley rat assessed as amyloid beta 38 level in brain at 10 mg/kg, po at 2 hrs by ELISA relative to control; type: functional; in short: as §1
Canis familiaris [14] = assay: Antialzheimer activity in beagle dog assessed as amyloid beta 42 level in cerebrospinal fluid at 20 mg/kg, po at 4 hrs by ELISA relative to control
[15] = Drug uptake in Sprague-Dawley rat brain at 10 mg/kg, po at 7 hrs by LC-MS/MS analysis; type: ADME, organism-based; design: dose 10 mg/kg, route oral; conditions: read-out: Drug uptake
In short: (§3)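 Overnight-fasted male Sprague–Dawley rats (180–220 g) were dosed 10 mg/kg by gastric intubation of a 5 mg/mL suspension in 0.5% methocellulose. Rats were anesthetized with isoflurane, CSF was taken from the cisterna magna, then they were decapitated. Brain compound levels were measured as in the mouse assay. n = 5.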

Rattus norvegicus [16] = assay: Antialzheimer activity in Sprague-Dawley rat assessed as amyloid beta 38 level in CSF at 10 mg/kg, po at 2 hrs by ELISA relative to control; type: functional; in short: as §1
[17] = Oral bioavailability in beagle dog at 5 mg/kg; type: ADME, organism-based, Canis lupus familiaris; conditions: in vivo
Mus musculus [18] = assay: Inhibition of gamma-secretase in CD1 mouse assessed as total amyloid beta level in brain at 30 mg/kg, po at 8 hrs by ELISA relative to control; type: functional; design: scale not given: the % may be the effect or the level left
In short: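 Fasted male CD1 SPF mice were dosed orally at 10 or 30 mg/kg in 20% Captisol. Right hemisphere was homogenized in 0.4% DEA/50 mM NaCl and the high-speed supernatant neutralized. Aβtotal ELISA used N-terminal JRF/rAβ/2 capture, biotinylated 4G8 and streptavidin-peroxidase, then a fluorogenic substrate (ex 320/em 420 nm). Standards spanned 10000–0.3 pg/mL. Values are % change vs T = 0 h, n = 4.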

Brain = assay: Drug uptake in Sprague-Dawley rat brain at 10 mg/kg, po at 25 hrs by LC-MS/MS analysis; type: ADME, organism-based; design: dose 10 mg/kg, route oral; conditions: in vivo, BLD = below limit of detection; in short: as §3
[19] = Genotoxicity against human TK6 cells by GreenScreen HC test; type: toxicity, cell-based
[20] = Drug uptake in CD1 mouse brain at 30 mg/kg, po at 24 hrs by LC-MS/MS analysis; type: ADME, organism-based; design: dose 30 mg/kg, route oral; conditions: read-out: Drug uptake
In short: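 Overnight-fasted male CD1 mice received one oral dose (10 or 30 mg/kg) in 20% Captisol. After sacrifice, the left brain hemisphere was stored at −18 °C. Compound level was quantified by a qualified LC-MS/MS method, alongside EDTA plasma spun at 1900g, 4 °C. n = 4 per time point.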

Rattus norvegicus [21] = assay: Antialzheimer activity in Sprague-Dawley rat assessed as amyloid beta 42 level in brain at 10 mg/kg, po at 2 hrs by ELISA relative to control; type: functional; in short: as §1
[22] = Drug metabolism in mouse liver microsomes at 1 uM after 15 mins by ion-trap mass spectrophotometry; type: ADME, Microsome; conditions: read-out: Drug metabolism
Rattus norvegicus [23] = assay: Antialzheimer activity in Sprague-Dawley rat assessed as amyloid beta 40 level in CSF at 10 mg/kg, po at 25 hrs by ELISA relative to control; type: functional; in short: as §1
Canis familiaris [24] = assay: Antialzheimer activity in beagle dog assessed as amyloid beta 40 level in cerebrospinal fluid at 20 mg/kg, po at 24 hrs by ELISA relative to control

Chain of Voltage-gated inwardly rectifying potassium channel KCNH2 (Q12809 whole entry): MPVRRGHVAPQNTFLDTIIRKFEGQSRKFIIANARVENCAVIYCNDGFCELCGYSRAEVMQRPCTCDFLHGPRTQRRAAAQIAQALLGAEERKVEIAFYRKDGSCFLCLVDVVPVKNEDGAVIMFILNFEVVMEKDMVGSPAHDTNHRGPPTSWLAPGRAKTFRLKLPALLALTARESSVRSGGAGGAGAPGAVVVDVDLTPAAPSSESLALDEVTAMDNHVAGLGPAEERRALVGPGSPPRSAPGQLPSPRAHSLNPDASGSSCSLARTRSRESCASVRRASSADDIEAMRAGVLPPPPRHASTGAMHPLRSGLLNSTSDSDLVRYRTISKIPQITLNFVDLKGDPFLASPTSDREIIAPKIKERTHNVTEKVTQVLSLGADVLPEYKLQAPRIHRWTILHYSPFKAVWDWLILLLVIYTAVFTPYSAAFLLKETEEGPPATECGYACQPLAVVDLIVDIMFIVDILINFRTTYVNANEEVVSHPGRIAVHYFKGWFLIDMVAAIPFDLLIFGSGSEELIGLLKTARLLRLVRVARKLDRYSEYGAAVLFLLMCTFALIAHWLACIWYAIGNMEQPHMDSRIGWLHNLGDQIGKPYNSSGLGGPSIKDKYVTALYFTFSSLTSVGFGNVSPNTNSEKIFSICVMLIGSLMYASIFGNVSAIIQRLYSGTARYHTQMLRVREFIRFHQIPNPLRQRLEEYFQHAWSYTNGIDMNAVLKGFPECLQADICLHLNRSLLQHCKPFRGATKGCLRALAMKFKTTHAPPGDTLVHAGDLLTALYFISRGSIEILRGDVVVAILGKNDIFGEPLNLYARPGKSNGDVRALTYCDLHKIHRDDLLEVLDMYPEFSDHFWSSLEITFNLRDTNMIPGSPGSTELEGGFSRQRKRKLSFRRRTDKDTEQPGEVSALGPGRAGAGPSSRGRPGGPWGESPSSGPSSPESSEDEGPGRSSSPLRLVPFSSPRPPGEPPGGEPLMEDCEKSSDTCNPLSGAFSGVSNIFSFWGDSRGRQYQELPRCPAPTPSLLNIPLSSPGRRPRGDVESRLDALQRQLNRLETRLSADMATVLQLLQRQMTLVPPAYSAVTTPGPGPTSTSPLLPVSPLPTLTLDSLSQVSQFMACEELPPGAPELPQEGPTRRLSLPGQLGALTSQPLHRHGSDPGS

COc1nc(Nc2cccc3c2nc(-c2ccc(F)cc2)n3C)ccc1-n1cnc(C)c1
Activity (Rattus norvegicus [1]): 620% | IC50 [2]: 8.5 µM | Activity (Rattus norvegicus [3]): 60% | Activity (Mus musculus [4]): Dose-dependent effect | Activity (Canis familiaris [5]): 64% | Activity (Mus musculus [6]): 35% | Activity (Mus musculus [7]): 141% | Activity (Mus musculus [8]): 77% | concentration at 7 h [9]: 4000 nM | Activity (Canis familiaris [10]): 184% | Activity (Rattus norvegicus [11]): 502% | logP [12]: 5.25 | Activity (Rattus norvegicus [13]): 149% | Activity (Canis familiaris [14]): 81% | concentration at 7 h [15]: 2000 nM | Activity (Rattus norvegicus [16]): 162% | bioavailability [17]: 64% | Activity (Mus musculus [18]): 83% | Drug uptake (Brain): BLD | Activity [19]: Non-toxic | concentration at 24 h [20]: 440 nM | Activity (Rattus norvegicus [21]): 75% | metabolised at 0.25 h, 1 µM [22]: 0% | Activity (Rattus norvegicus [23]): 83% | Activity (Canis familiaris [24]): 113%
